Assay outcomes as filed in PubChem.
Diaph act CS = activates diaphorase or chemically reduces, flagging diaphorase assay artifacts. AID 1229. 190,000 compounds, 0.005% hits. activation factor at 20 µM. Diaphorase/resazurin coupled assay, resorufin fluorescence, 16 min; stronger effect = higher value; 1 = vehicle wells, 0 = NADH-free wells;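 active = diaphorase activity raised at least twofold by the compound at 20 µM; inactive = activation factor below 2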
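System – purified diaphorase enzyme from Clostridium kluyveri · Input – enzyme 0.07 U/mL final · Also added – final NADH 0.114 mM, resazurin 0.1 mM · Measured by – fluorescence of resorufin, 544 nm excitation, 590 nm emission · Timing – 16 min enzyme reaction, ambient temperature · Measure – resorufin increase flagging diaphorase activators or reducers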
L major viab = reduces viability of Leishmania major promastigotes | inhibition, % at 10 µM | resazurin fluorescence viability | AID 1063 | 200,000 compounds, 9% hits; in the data active = inhibition above about 50%;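 also: promastigotes grown with compound for 44 hours at 28 °C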
WT yeast gro inh = growth inhibition of WT yeast, mitochondrial fusion screen; mitochondrial fusion phenotypic screen, WT strain; inhibition, % at 10 µM; 190,000 compounds, 2.1% hits; in the data active = inhibition above about 58%; tested in S. cerevisiae
PMI activator = increases human mannose-6-phosphate isomerase activity. P34949. purified human PMI, coupled resazurin fluorescence, 20 min; stronger effect = higher value; 1 = vehicle control, 0 substrate-free wells. activation factor at 20 µM. 190,000 compounds, 0.005% hits. AID 1214;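 active = activation factor of 2 or more at 20 µM, relative to plate controls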
Target sequence (P34949 whole entry, looked up): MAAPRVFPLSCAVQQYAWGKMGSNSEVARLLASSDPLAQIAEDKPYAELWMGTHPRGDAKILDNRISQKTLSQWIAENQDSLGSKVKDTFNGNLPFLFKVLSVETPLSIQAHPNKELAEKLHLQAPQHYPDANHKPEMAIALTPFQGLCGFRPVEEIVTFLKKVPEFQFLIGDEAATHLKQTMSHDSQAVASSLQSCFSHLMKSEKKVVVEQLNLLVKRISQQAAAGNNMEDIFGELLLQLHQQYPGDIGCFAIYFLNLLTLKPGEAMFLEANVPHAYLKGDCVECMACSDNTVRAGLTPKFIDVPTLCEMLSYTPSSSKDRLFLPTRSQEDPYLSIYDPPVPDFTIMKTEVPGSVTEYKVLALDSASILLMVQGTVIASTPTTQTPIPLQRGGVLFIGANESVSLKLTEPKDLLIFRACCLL
PMI act satM6P = increases human PMI activity with near-saturating mannose 6-phosphate. AID 1216. 190,000 compounds, 0.34% hits. coupled PMI enzyme assay, resazurin fluorescence, 20 min; stronger effect = higher value; 1 = untreated enzyme, 0 = substrate-free blank. P34949. activation factor at 20 µM;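 active = activation factor of 2 or more at 20 µM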
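test system = human PMI in coupled enzyme assay | medium = HEPES-buffered pH 7.4 with magnesium and detergent | also added = 1.0 mM mannose-6-phosphate substrate with 0.22 mM NADP+ | compound = 20 µM single dose | times = 20 min incubation at room temperature | measured by = resorufin fluorescence (Ex 544/Em 590 nm) from resazurin via diaphorase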
Numbers stand for hits; i = inactive; nt = no result shown. Most compounds without a hit are left out; they make up all but 10% or so of the library.

SMILES | Diaph act CS | L major viab | WT yeast gro inh | PMI activator | PMI act satM6P
CCOc1ccc2nc(C)cc(Nc3ccc4c(c3)OCCO4)c2c1 | i | 100.7 | i | i | i
COC(=O)Cc1ccc(NC(=S)NCc2ccc(OC)cc2)cc1 | i | i | i | i | i
CCn1c(C)nc2cc(C(=O)OC)ccc21 | nt | i | i | nt | nt
Cc1c(O)c(=O)ccn1C | i | i | i | i | i
CC[C@@H]1C=C(C)C[C@H](C)C[C@H](OC)[C@H]2O[C@@](O)(C(=O)C(=O)N3CCCC[C@H]3C(=O)O[C@H](/C(C)=C/[C@@H]3CC[C@@H](O)[C@H](OC)C3)[C@H](C)[C@@H](O)CC1=O)[C@H](C)C[C@@H]2OC | i | 90 | i | i | i
COc1ccc(Nc2nc(N3CCCC3)c3ccccc3n2)cc1 | i | 100 | i | i | i
Cc1ccc(OCC(=O)NN=C2c3ccccc3-c3ccccc32)cc1 | i | i | i | i | i
COc1cc(CNCCN2CCOCC2)ccc1OCC(=O)NC(C)(C)C | i | i | i | i | i
S=c1[nH]nc(COc2ccccc2)n1/N=C/c1ccncc1 | i | i | i | i | i
Cc1ccc(CC2SC(N)=NC2=O)cc1 (stereo not drawn) | i | i | i | i | i
O=C(COc1ccc(-c2ccccc2)cc1)N1CCN(C(=O)c2cccs2)CC1 | nt | i | i | nt | nt
COc1ccccc1NC(=O)Nc1ccc(Cl)c(S(=O)(=O)Nc2ccccc2OC)c1 | i | 99 | i | i | i
CC(Sc1nnnn1-c1ccccc1)C(=O)Nc1ccc(Cl)cn1 (stereo not drawn) | i | i | i | i | i
C(#Cc1ccccc1)C[N+]1(CC#Cc2cccc3ccccc23)CCCC1 | i | 100.5 | i | i | i
CC(C)CCOc1ccc(C(=O)N2CCCC2C(=O)O)cc1 (stereo not drawn) | i | i | i | i | i
O=[N+]([O-])c1cc(/C=N/NC(=S)Nc2ccccc2Cl)ccc1Cl | i | i | i | i | i
O=C1c2ccccc2C(=O)c2c(NCCCN(CCO)CCO)cccc21 | i | 100 | i | i | i
Nc1c(C(=O)NCc2ccco2)c2nc3ccccc3nc2n1CCc1ccc(F)cc1 | i | 99 | i | i | i
CCCCC(=O)NC(c1ccccc1Cl)c1c(O)ccc2ccccc12 (stereo not drawn) | i | 99 | i | i | i
COc1ccc(NC(=S)NNC(=O)COc2ccc(Cl)cc2Cl)cc1 | i | i | 69 | i | i
COC(=O)C1CN(S(=O)(=O)c2ccccc2)CCN1S(=O)(=O)c1ccccc1 (stereo not drawn) | i | i | i | i | i
O=[N+]([O-])c1ccc(O)c(/C=N/Nc2ccccn2)c1 | i | 89 | i | i | i
Cc1c(N=C/C=C2\N(C)c3ccccc3C2(C)C)c(=O)n(-c2ccccc2)n1C | i | i | i | i | i
S=C(NCCc1ccccc1)NN=C1CCCCCC1 | i | i | 65.7 | i | i
Cc1cc(Cl)ccc1NC(=O)CCC(=O)N/N=C/c1cc([N+](=O)[O-])ccc1O | i | 91.6 | i | i | i
SMILES | Diaph act CS | L major viab | WT yeast gro inh | PMI activator | PMI act satM6P
O=C(/C=C/c1ccco1)Nc1nc(-c2ccccn2)cs1 | i | 100 | i | i | i
CCCCc1ccc(NC(=O)COc2ccc(C(=O)Nc3ccccc3C)cc2)cc1 | i | i | i | i | i
CCOc1ccc(CCNC(=O)COC(=O)c2cc(OC)c(OC)c(OC)c2)cc1OCC | i | i | i | i | i
CCC(C)(C)n1nnnc1C(c1cccs1)N1CCCCC1 (stereo not drawn) | i | i | i | i | i
O=c1nc2n(c3ccc([N+](=O)[O-])cc13)CCCCC2 | i | i | i | i | i
COCCn1c(SCC(=O)NCc2ccc3c(c2)OCO3)nc2ccccc2c1=O | i | i | i | i | i
Oc1ccc2ccccc2c1/C=N/n1cnnc1 | i | i | i | i | i
COc1ccc(CCN(Cc2cc3cccc(C)c3[nH]c2=O)C(=O)NC2CCCCC2)cc1OC | i | i | i | i | i
NS(=O)(=O)c1ccc(N=Nc2c(-c3ccccc3)[nH]n(-c3nc(-c4ccccc4)cs3)c2=O)cc1 | i | 73 | i | i | i
Cc1ccc(S(=O)(=O)Nc2cccc(Cl)c2)cc1NC(=O)c1cccnc1 | i | i | i | i | i
Fc1ccc(-c2nc(-c3cccs3)[nH]c2-c2ccc(F)cc2)cc1 | i | 99 | 78 | i | i
